{"data": "Results gathered from unrelated publications", "sample": "plasma", "route": "oral"}
{"SMILES": "COc1ccc([C@@H]2CN(C(=O)[C@@H](O)CO)C[C@@]2(C)[C@@H](C)O)cc1OC1CN(c2ccc(C)cn2)C1", "test system": "human", "conditions": "10 mg, single dose, healthy volunteers", "AUC(0-inf)": "3160 ng·h/mL"}
{"SMILES": "CC(C)(Sc1ccncc1-c1ccc(C#N)c2ccccc12)C(=O)O", "test system": "male human", "conditions": "40 mg, single dose, fasted, healthy volunteers", "AUC(0-inf)": "1270 ng·h/mL"}
{"SMILES": "O=C(Nc1c(Cl)cncc1Cl)c1ccc(OC(F)F)c(OCC2CC2)c1", "test system": "human", "conditions": "0.375 mg, single dose, fasted", "AUC(0-inf)": "48.7 ng·h/mL"}
{"SMILES": "Cn1cc(-c2ccc(S(=O)(=O)[C@@H]3C[C@@H](C(=O)NC4(C#N)CC4)N(C(=O)C4(C(F)(F)F)CC4)C3)c(C(F)(F)F)c2)cn1", "test system": "human", "conditions": "3 mg, single dose, fasted, healthy volunteers", "AUC(0-inf)": "229 ng·h/mL"}
{"SMILES": "CC(C)[C@](O)(c1ccc2cc(OC(F)F)c(OC(F)F)cc2c1)c1c[nH]nn1", "test system": "female human", "conditions": "750 mg, single dose", "AUC(0-inf)": "84600 ng·h/mL"}
{"SMILES": "CO[C@H]1CC[C@H](N2C(=O)CNc3ncc(-c4ccc(C(C)(C)O)nc4)nc32)CC1", "test system": "human", "conditions": "7.5 mg, patients", "AUC(0-inf)": "353 ng·h/mL"}
{"SMILES": "CC(C)n1cc(C#N)c2cc(-n3cc(C(=O)O)cn3)ccc21", "test system": "human", "conditions": "50 mg, single dose, fasted, healthy volunteers", "AUC(0-inf)": "7120 ng·h/mL"}
{"SMILES": "C[C@@]1(c2cc(NC(=O)c3ccc(C#N)cn3)ccc2F)C=CSC(N)=N1", "test system": "human", "conditions": "3 mg, single dose", "AUC(0-inf)": "259 ng·h/mL"}
{"SMILES": "COc1ccc(-n2nc(C(N)=O)c3c2C(=O)N(c2ccc(N4CCCCC4=O)cc2)CC3)cc1", "test system": "male human", "conditions": "10 mg, single dose", "AUC(0-inf)": "1630 ng·h/mL"}
{"SMILES": "CC(C)(O)c1ccccc1-c1ccc2[nH]c(/C=C/c3ccc(C(F)(F)F)cc3)nc2c1", "test system": "male human", "conditions": "5 mg, single dose, fasted", "AUC(0-inf)": "876 ng·h/mL"}
{"SMILES": "CCc1nc2c(C)cc(N3CCN(CC(=O)N4CC(O)C4)CC3)cn2c1N(C)c1nc(-c2ccc(F)cc2)c(C#N)s1", "test system": "human", "conditions": "300 mg, single dose, fed, healthy volunteers", "AUC(0-inf)": "14900 ng·h/mL"}
{"SMILES": "CS(=O)(=O)CCC#N", "test system": "human", "conditions": "100 mg, single dose, fasted", "AUC(0-inf)": "77000 ng·h/mL"}
